Columns and labels:
[1] = target: T1, ATP-dependent translocase ABCB1 (Homo sapiens, UniProt P08183); test: Inhibition of P-gp (unknown origin)
[2] = target: T2, Multidrug resistance-associated protein 1 (Homo sapiens, UniProt P33527); test: Inhibition of MRP1 (unknown origin)
[3] = target: T3, Broad substrate specificity ATP-binding cassette transporter ABCG2 (Homo sapiens, UniProt Q9UNQ0); test: Inhibition of BCRP (unknown origin) expressed in MDCK cells assessed as increase in Hoechst 33342 accumulation incubated for 30 mins by Hoechst 33342 dye based fluorescence assay; type: cell-based
T3 sequence (Q9UNQ0 whole entry): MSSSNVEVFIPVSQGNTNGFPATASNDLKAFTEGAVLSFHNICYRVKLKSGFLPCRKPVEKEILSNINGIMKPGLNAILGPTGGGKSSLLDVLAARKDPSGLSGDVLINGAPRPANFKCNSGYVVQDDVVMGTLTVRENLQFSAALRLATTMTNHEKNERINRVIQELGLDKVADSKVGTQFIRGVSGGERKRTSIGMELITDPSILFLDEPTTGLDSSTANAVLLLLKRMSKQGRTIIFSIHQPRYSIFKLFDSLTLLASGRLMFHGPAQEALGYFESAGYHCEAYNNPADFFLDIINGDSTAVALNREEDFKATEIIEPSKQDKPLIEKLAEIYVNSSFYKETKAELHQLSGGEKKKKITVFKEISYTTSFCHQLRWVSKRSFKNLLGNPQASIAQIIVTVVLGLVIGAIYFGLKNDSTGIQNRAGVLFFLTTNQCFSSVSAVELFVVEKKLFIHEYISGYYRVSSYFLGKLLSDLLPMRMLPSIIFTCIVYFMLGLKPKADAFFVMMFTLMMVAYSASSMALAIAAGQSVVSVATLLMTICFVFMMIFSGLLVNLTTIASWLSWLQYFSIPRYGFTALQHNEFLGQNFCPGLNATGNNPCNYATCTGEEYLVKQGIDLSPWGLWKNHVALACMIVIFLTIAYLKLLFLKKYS

[4] = target: T2, Multidrug resistance-associated protein 1; test: Inhibition of human MRP1 expressed in human MDR cells measured for 2 hrs; type: cell-based
[5] = target: T3, Broad substrate specificity ATP-binding cassette transporter ABCG2; test: Inhibition of BCRP (unknown origin) expressed in dog MDCK-II cells using pheophorbide A as substrate preincubated for 20 mins followed by substrate addition and measured after 120 mins by flow cytometry analysis; type: cell-based
Procedure, shortened: (§1)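 MDCK II cells transfected with human wild-type BCRP cDNA C-terminally fused to GFP, grown in DMEM/10% FBS. About 45,000 cells per well preincubated 20 min at 37 °C, 5% CO2 with compound (100 nM–100 µM added solutions), then pheophorbide A (5 µM solution added) for 120 min to steady state. Resuspended; flow cytometry, 488 nm excitation, FL3 (≥670 nm); GFP in FL1. Reference inhibitor 24 at 10 µM = 100%.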

P-gp (ABCB1) [6] = target: T4, P-gp (ABCB1) (Homo sapiens, UniProt P08183); test: Inhibition of P-gp (unknown origin) at 10 uM incubated for 30 mins by calcein AM analysis relative to control; conditions: probe calcein AM
T4 sequence (P08183 whole entry): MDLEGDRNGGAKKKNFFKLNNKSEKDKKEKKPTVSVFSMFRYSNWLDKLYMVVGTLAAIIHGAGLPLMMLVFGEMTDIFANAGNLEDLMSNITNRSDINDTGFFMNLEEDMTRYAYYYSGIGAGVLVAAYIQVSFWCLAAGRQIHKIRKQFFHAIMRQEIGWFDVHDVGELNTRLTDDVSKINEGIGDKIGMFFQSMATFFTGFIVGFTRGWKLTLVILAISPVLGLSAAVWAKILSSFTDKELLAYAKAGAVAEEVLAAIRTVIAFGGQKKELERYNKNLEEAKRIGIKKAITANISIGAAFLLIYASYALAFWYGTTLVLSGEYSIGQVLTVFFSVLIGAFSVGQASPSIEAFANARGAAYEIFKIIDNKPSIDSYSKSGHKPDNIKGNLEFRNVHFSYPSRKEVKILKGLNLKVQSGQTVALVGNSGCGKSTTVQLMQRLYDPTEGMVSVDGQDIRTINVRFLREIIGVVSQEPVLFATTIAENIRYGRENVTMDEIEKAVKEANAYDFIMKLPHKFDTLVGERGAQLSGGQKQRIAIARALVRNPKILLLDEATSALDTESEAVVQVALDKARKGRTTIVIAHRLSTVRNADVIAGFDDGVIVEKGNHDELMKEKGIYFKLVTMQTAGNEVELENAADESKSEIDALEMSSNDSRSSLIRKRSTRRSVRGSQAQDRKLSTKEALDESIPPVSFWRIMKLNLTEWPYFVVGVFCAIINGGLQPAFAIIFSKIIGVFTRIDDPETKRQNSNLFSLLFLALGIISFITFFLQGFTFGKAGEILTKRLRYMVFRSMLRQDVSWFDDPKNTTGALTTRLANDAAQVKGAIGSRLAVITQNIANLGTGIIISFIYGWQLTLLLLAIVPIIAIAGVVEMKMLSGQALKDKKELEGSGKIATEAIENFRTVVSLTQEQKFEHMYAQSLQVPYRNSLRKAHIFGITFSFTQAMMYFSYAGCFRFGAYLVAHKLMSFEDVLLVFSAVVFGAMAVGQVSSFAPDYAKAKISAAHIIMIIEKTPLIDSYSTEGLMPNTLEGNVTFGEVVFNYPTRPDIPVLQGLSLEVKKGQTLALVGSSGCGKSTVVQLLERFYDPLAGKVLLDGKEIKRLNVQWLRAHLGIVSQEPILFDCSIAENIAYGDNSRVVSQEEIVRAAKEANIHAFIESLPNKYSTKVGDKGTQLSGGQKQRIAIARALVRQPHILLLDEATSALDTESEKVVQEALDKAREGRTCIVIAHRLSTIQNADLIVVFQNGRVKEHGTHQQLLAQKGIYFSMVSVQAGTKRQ
Procedure, shortened: (§2)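 A2780/ADR cells (doxorubicin-selected, P-gp overexpressing), about 30,000 per well in Krebs-HEPES buffer pH 7.4, incubated 30 min at 37 °C with compound (100 nM–100 µM added solutions). Calcein AM (3.125 µM solution added) then fluorescence read every 60 s at 37 °C, ex 485/em 520 nm; slope over minutes 5–30 plotted vs log concentration. Cyclosporine A 10 µM = 100% inhibition, buffer = 0%.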

[7] = target: T3, Broad substrate specificity ATP-binding cassette transporter ABCG2; test: Inhibition of BCRP (unknown origin)
Procedure, shortened: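 Pheophorbide A accumulation in MDCK II cells transfected with human wild-type BCRP cDNA C-terminally linked to GFP, ~45,000 cells/well. Compound (100 nM–100 µM) preincubated 20 min at 37 °C, 5% CO2. Pheophorbide A stock 5 µM added, then 120 min to steady state. Flow cytometry read-out: FL3 (≥670 nm, 488 nm excitation).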

BCRP (ABCG2) [8] = target: T5, BCRP (ABCG2) (Homo sapiens, UniProt Q9UNQ0); test: Inhibition of BCRP (unknown origin) expressed in dog MDCK-II cells at 10 uM using pheophorbide A as substrate preincubated for 20 mins followed by substrate addition and measured after 120 mins by flow cytometry analysis relative to control; type: cell-based; conditions: probe pheophorbide A; procedure, shortened: as §1
T5 sequence (Q9UNQ0 whole entry): T3 sequence (Q9UNQ0 whole entry)

[9] = target: T2, Multidrug resistance-associated protein 1; test: Inhibition of MRP1 in human NCI-H69AR cells incubated for 180 mins in presence of daunorubicin by flow cytometry analysis; type: cell-based
Procedure, shortened: (§3)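 H69AR cells (doxorubicin-selected small cell lung cancer, RPMI-1640/20% FBS), about 60,000 per well, preincubated 15 min with compound (100 nM–100 µM added solutions, in unsupplemented medium), then daunorubicin (30 µM solution added); steady state after 180 min, 37 °C, 5% CO2. Cells resuspended; flow cytometry, 488 nm excitation, FL3 (≥670 nm). Reference inhibitor 75 at 10 µM = 100%; Imax relative to it.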

[10] = target: T1, ATP-dependent translocase ABCB1; test: Inhibition of P-gp (unknown origin) incubated for 30 mins by calcein AM analysis; procedure, shortened: as §2
MRP1 [11] = target: T6, MRP1 (Homo sapiens, UniProt P33527); test: Inhibition of MRP1 in human NCI-H69AR cells at 10 uM incubated for 180 mins in presence of daunorubicin by flow cytometry analysis relative to control; type: cell-based; conditions: probe daunorubicin; procedure, shortened: as §3
T6 sequence (P33527 whole entry): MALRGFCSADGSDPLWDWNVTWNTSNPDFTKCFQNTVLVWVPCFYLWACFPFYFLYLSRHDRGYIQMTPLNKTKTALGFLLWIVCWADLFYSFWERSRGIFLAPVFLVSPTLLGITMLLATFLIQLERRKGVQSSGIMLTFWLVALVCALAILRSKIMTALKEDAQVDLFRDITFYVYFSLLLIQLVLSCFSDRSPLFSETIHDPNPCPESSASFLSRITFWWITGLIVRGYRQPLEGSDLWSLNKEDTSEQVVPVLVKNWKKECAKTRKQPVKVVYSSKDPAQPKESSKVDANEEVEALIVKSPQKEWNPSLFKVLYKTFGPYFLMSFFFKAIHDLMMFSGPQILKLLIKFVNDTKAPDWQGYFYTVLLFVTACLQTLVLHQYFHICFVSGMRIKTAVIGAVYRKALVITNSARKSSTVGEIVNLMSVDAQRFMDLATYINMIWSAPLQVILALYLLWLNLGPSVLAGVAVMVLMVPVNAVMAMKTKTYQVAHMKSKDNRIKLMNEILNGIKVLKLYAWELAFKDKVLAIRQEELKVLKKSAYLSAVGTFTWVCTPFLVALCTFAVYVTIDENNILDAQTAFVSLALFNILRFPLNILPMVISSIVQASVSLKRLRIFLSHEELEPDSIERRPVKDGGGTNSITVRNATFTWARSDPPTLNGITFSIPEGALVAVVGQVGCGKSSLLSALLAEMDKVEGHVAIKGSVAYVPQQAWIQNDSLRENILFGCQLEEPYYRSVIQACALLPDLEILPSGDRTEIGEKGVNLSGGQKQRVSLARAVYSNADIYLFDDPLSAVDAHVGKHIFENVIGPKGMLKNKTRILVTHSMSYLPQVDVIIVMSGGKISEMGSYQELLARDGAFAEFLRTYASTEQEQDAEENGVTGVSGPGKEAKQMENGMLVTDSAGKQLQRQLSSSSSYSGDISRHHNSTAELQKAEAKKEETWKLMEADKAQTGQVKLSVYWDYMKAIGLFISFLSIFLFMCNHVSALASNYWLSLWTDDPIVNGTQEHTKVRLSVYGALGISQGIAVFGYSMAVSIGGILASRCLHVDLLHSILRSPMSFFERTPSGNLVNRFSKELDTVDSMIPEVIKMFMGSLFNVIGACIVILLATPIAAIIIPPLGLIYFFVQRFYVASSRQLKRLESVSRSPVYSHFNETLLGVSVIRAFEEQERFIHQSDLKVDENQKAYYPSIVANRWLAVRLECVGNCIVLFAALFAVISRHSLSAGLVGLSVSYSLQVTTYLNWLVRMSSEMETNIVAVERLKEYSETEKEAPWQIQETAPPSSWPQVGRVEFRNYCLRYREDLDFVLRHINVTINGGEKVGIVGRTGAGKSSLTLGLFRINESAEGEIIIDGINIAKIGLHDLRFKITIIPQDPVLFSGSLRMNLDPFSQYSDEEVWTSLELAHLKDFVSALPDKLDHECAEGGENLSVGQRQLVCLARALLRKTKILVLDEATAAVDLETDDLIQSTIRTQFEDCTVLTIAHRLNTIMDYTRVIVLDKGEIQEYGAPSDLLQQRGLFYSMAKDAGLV

[12] = target: T2, Multidrug resistance-associated protein 1; test: Inhibition of MRP1 (unknown origin) measured for 2 hrs
P-gp (ABCB1) [13] = target: T4, P-gp (ABCB1); test: Inhibition of P-gp (unknown origin) expressed in dog MDCK-MDR1cells assessed as maximum inhibition by calcein AM accumulation assay relative to control; type: cell-based; conditions: MDCK-MDR1 cells, probe calcein AM, read-out: Imax
MRP1 [14] = target: T6, MRP1; test: Inhibition of MRP1 in human NCI-H69AR cells assessed as maximum inhibition at 10 uM incubated for 180 mins in presence of daunorubicin by flow cytometry analysis relative to control; type: cell-based; conditions: probe daunorubicin; procedure, shortened: as §3
BCRP (ABCG2) [15] = target: T5, BCRP (ABCG2); test: Inhibition of BCRP (unknown origin) expressed in dog MDCK-II cells assessed as maximum inhibition using pheophorbide A as substrate preincubated for 20 mins followed by substrate addition and measured after 120 mins by flow cytometry analysis relative to control; type: cell-based; conditions: probe pheophorbide A, time 140 min, read-out: Imax; procedure, shortened: as §1
MRP1 [16] = target: T6, MRP1; test: Inhibition of MRP1 in human NCI-H69AR cells assessed as maximum inhibition incubated for 180 mins in presence of daunorubicin by flow cytometry analysis relative to control; type: cell-based; conditions: probe daunorubicin, read-out: Imax; procedure, shortened: as §3
P-gp (ABCB1) [17] = target: T4, P-gp (ABCB1); test: Inhibition of P-gp (unknown origin) expressed in dog MDCK-MDR1cells assessed as maximum inhibition at 10 uM by calcein AM accumulation assay relative to control; type: cell-based; conditions: MDCK-MDR1 cells, probe calcein AM
[18] = target: T3, Broad substrate specificity ATP-binding cassette transporter ABCG2; test: Inhibition of BCRP (unknown origin) expressed in MDCK cells assessed as increase in Hoechst 33342 accumulation incubated for 60 mins by Hoechst 33342 dye based fluorescence assay; type: cell-based
[19] = Inhibition of cell growth in SN-38 resistant dog MDCK-II-BCRP cells expressing BCRP measured for 72 hrs by MTT assay; type: functional; conditions: Canis lupus familiaris
Procedure, shortened: (§4)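 Reversal assay: resistant lines (A2780/ADR, H69AR, MDCK II BCRP) and parental lines seeded as for MTT assay with modulator solutions of 1, 10 and 100 µM added (final 0.1, 1, 10 µM) and daunorubicin (P-gp, MRP1) or SN-38 (BCRP) at final 10 nM–10 µM. 72 h, MTT read-out; GI50 by variable-slope fit. Resistance factor = resistant/sensitive GI50; potentiation factor = GI50 without/with modulator.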

[20] = Inhibition of SN-38 sensitive dog MDCK-II-BCRP cells expressing BCRP measured for 72 hrs by MTT assay; type: functional; conditions: Canis lupus familiaris
[21] = Resistance factor, ratio of GI50 for inhibition of cell growth in daunorubicin resistant human NCI-H69AR cells expressing MRP1 to GI50 for inhibition of daunorubicin sensitive human NCI-H69 cells
[22] = Inhibition of daunorubicin sensitive human NCI-H69AR cells expressing MRP1 measured for 72 hrs by MTT assay; type: functional; procedure, shortened: as §4
[23] = Inhibition of daunorubicin sensitive human A2780 ADR cells expressing P-gp measured for 72 hrs by MTT assay; type: functional; procedure, shortened: as §4
[24] = Inhibition of cell growth in Daunorubicin resistant human A2780 ADR cells expressing P-gp measured for 72 hrs by MTT assay; type: functional; procedure, shortened: as §4
[25] = Resistance factor, ratio of GI50 for inhibition of cell growth in daunorubicin resistant human A2780 ADR cells expressing P-gp measured for 72 hrs by MTT assay to GI50 for inhibition of daunorubicin sensitive human A2780 cells measured for 72 hrs by MTT assay
H69AR = test: Inhibition of cell growth in Daunorubicin resistant human NCI-H69AR cells expressing MRP1 measured for 72 hrs by MTT assay; type: functional; procedure, shortened: as §4

T1 sequence (P08183 whole entry): as the sequence (P08183 whole entry) above
T2 sequence (P33527 whole entry): as the sequence (P33527 whole entry) above

COc1cc(N(C)C(=O)Cc2cccc(-n3c(=O)c4c(C)onc4c4c(Cl)cccc43)c2)cc(OC)c1OC showed an IC50 [1] of 1330 nM and an IC50 [2] of 320 nM.
Work on COc1ccc(Nc2nc(-c3ccccc3)nc3ccccc23)cc1OC yielded an IC50 [3] of 1190 nM.
N#Cc1c2n(c3c(N4CCN(CCc5ccc(F)c(F)c5)CC4)nc(-c4ccncc4)nc13)CCCC2 gave an IC50 [1] of 105 nM and an IC50 [4] of 1310 nM.
Work on N#Cc1c2n(c3c(N4CCN(CCc5c[nH]c6ccccc56)CC4)ncnc13)CCCC2 yielded an IC50 [5] of 3410 nM, an inhibition at 0.5 h, 10 µM (P-gp (ABCB1) [6]) of over 25% and an IC50 [7] of 3410 nM. For the same molecule, the inhibition at 2 h, 10 µM (BCRP (ABCG2) [8]) was over 25%, the IC50 [9] was 344 nM and the IC50 [10] was 5620 nM. The inhibition at 3 h, 10 µM (MRP1 [11]) was 25%.
In the case of COc1cc2c(cc1OC)CN(CCn1c(-c3ccc(N(C)C)cc3)nc3ccc([N+](=O)[O-])cc3c1=O)CC2, the IC50 [12] is reported as 400 nM and the IC50 [1] is reported as 600 nM.
COc1ccc(C(=O)/C=C/c2ccc(OC)c(OC)c2)c(OC(=O)c2ccccc2OC)c1 showed an IC50 [1] of 2160 nM.
With c1ccc(CCN2CCN(c3ncnc4c3[nH]c3ccccc34)CC2)cc1 the Emax (P-gp (ABCB1) [13]) was 26%, the IC50 [5] was 839 nM and the inhibition at 0.5 h, 10 µM (P-gp (ABCB1) [6]) was over 25%. It also gave an inhibition at 3 h, 10 µM (MRP1 [14]) of 60%, an Emax at 2 h (BCRP (ABCG2) [15]) of 28% and an inhibition at 2 h, 10 µM (BCRP (ABCG2) [8]) of over 25%. For the same molecule, the IC50 [9] was 405 nM, the IC50 [10] was 1110 nM and the Emax at 3 h (MRP1 [16]) was 61%. The inhibition at 3 h, 10 µM (MRP1 [11]) was over 25%.
In the case of N#Cc1cn(Cc2ccccc2)c2c(NCCCc3ccccc3)ncnc12, the IC50 [7] is reported as 20400 nM, the IC50 [1] is reported as 14000 nM and the IC50 [2] is reported as 790 nM.
Molecule c1ccc2c(c1)[nH]c1c(N3CCN(Cc4ccc5c(c4)OCO5)CC3)ncnc12 has an IC50 [5] of 7930 nM, an inhibition at 0.5 h, 10 µM (P-gp (ABCB1) [6]) of over 25% and an inhibition at 3 h, 10 µM (MRP1 [14]) of 60%. The inhibition at 2 h, 10 µM (BCRP (ABCG2) [8]) was over 25%, the IC50 [9] was 717 nM and the IC50 [10] was 3920 nM. The inhibition at 10 µM (P-gp (ABCB1) [17]) was 30% and the inhibition at 3 h, 10 µM (MRP1 [11]) was over 25%.
For COc1ccc(/C=C/C(=O)c2ccccc2NC(=O)c2cnc3ccccc3c2)cc1OC, the IC50 [18] was 573 nM and the IC50 [1] was 494 nM.
In the case of CCc1c2c(nc3ccc(O)cc13)-c1cc3c(c(=O)n1C2)COC(=O)[C@]3(O)CC [7-ETHYL-10-HYDROXYCAMPTOTHECIN], the GI50 [19] is reported as 1710 nM and the GI50 [20] is reported as 86 nM.
Work on COc1cccc2c1C(=O)c1c(O)c3c(c(O)c1C2=O)C[C@@](O)(C(C)=O)C[C@@H]3O[C@H]1C[C@H](N)[C@H](O)[C@H](C)O1 [DAUNORUBICIN] yielded a RatioGI50 [21] of 11, a GI50 [22] of 361 nM and a GI50 [23] of 10 nM. It also gave a GI50 [24] of 575 nM, a RatioGI50 [25] of 54 and a GI50 (H69AR) of 3840 nM.

Source: ChEMBL document CHEMBL5260824, “9-Deazapurines as Broad-Spectrum Inhibitors of the ABC Transport Proteins P-Glycoprotein, Multidrug Resistance-Associated Protein 1, and Breast Cancer Resistance Protein” (J Med Chem, 2017)
